Test results published in ChEMBL document CHEMBL1152825, “Pseudomonas aeruginosa may accumulate drug resistance mechanisms without losing its ability to cause bloodstream infections” (2007).
In brackets after ≈: the same amount, converted by molar mass.

Tests used:
Pseudomonas aeruginosa [1] = assay: Antibacterial activity against beta-lactams resistant Pseudomonas aeruginosa isolate expressing MexAB-OprM pump, MexXY-OprM pump by macrodilution technique; format: functional
How it was run: (§1)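 MICs by agar macrodilution on Mueller-Hinton agar with calibrated divalent cations. Isolates were graded susceptible, intermediate or resistant by CLSI breakpoints. Resistance was defined as a ≥fourfold MIC rise over reference strain PAO1. Resistance mechanisms were assigned by RT-PCR (PAO1-derived overexpressing mutants as controls) and gene complementation.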

Pseudomonas aeruginosa [2] = assay: Antibacterial activity against beta-lactams resistant Pseudomonas aeruginosa isolate expressing AmpC, MexAB-OprM pump, MexXY-OprM pump by macrodilution technique; format: functional; how it was run: as §1
Pseudomonas aeruginosa [3] = assay: Antibacterial activity against beta-lactams resistant Pseudomonas aeruginosa isolate expressing AmpC, MexAB-OprM pump by macrodilution technique; format: functional
How it was run: as §1, with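 “Bloodstream P. aeruginosa isolates from patients in six French teaching hospitals (1999–2004). MICs” for “MICs”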

Pseudomonas aeruginosa [4] = assay: Antibacterial activity against beta-lactams resistant Pseudomonas aeruginosa isolate expressing OXA2 by macrodilution technique; format: functional; how it was run: as §1
Pseudomonas aeruginosa [5] = assay: Antibacterial activity against beta-lactams resistant Pseudomonas aeruginosa isolate expressing AmpC by macrodilution technique; format: functional; how it was run: as §1
Pseudomonas aeruginosa [6] = assay: Antibacterial activity against beta-lactams resistant Pseudomonas aeruginosa isolate expressing MexAB-OprM pump by macrodilution technique; format: functional; how it was run: as §1
Pseudomonas aeruginosa [7] = assay: Antibacterial activity against MexXY-OprM pump-independent aminoglycoside-resistant Pseudomonas aeruginosa isolate by macrodilution technique; format: functional
How it was run: as §1, with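 “Bloodstream P. aeruginosa isolates from patients in six French teaching hospitals (1999–2004). MICs” for “MICs”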

Pseudomonas aeruginosa [8] = assay: Antibacterial activity against aminoglycoside-resistant Pseudomonas aeruginosa isolate expressing AAC(6')-1, ANT(2'')-1 by macrodilution technique; format: functional
How it was run: as §1, with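 “Bloodstream P. aeruginosa isolates from patients in six French teaching hospitals (1999–2004). MICs” for “MICs”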

Pseudomonas aeruginosa [9] = assay: Antibacterial activity against aminoglycoside-resistant Pseudomonas aeruginosa isolate expressing MexXY-OprM pump, AAC(3')-1 by macrodilution technique; format: functional
How it was run: as §1, with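 “Bloodstream P. aeruginosa isolates from patients in six French teaching hospitals (1999–2004). MICs” for “MICs”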

Pseudomonas aeruginosa [10] = assay: Antibacterial activity against aminoglycoside-resistant Pseudomonas aeruginosa isolate expressing ANT(2'')-1 by macrodilution technique; format: functional
How it was run: as §1, with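 “Bloodstream P. aeruginosa isolates from patients in six French teaching hospitals (1999–2004). MICs” for “MICs”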

Pseudomonas aeruginosa [11] = assay: Antibacterial activity against aminoglycoside-resistant Pseudomonas aeruginosa isolate expressing AAC(6')-1 by macrodilution technique; format: functional
How it was run: as §1, with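 “Bloodstream P. aeruginosa isolates from patients in six French teaching hospitals (1999–2004). MICs” for “MICs”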

Pseudomonas aeruginosa [12] = assay: Antibacterial activity against aminoglycoside-resistant Pseudomonas aeruginosa isolate expressing MexXY-OprM pump, ANT(2'')-1 by macrodilution technique; format: functional
How it was run: as §1, with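 “Bloodstream P. aeruginosa isolates from patients in six French teaching hospitals (1999–2004). MICs” for “MICs”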

Pseudomonas aeruginosa [13] = assay: Antibacterial activity against aminoglycoside-resistant Pseudomonas aeruginosa isolate expressing MexXY-OprM pump, AAC(6')-1 by macrodilution technique; format: functional
How it was run: as §1, with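 “Bloodstream P. aeruginosa isolates from patients in six French teaching hospitals (1999–2004). MICs” for “MICs”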

Pseudomonas aeruginosa [14] = assay: Antibacterial activity against aminoglycoside-resistant Pseudomonas aeruginosa isolate expressing MexXY-OprM pump, AAC(6')-1, ANT(2'')-1 by macrodilution technique; format: functional
How it was run: as §1, with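 “Bloodstream P. aeruginosa isolates from patients in six French teaching hospitals (1999–2004). MICs” for “MICs”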

Pseudomonas aeruginosa [15] = assay: Antibacterial activity against wild type Pseudomonas aeruginosa PAO1 by macrodilution technique; format: functional
How it was run: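 Wild-type reference strain PAO1. MIC by agar macrodilution on Mueller-Hinton agar with calibrated divalent cations. It served as the baseline for defining a ≥fourfold MIC increase in clinical isolates, and as the expression reference in RT-PCR.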

Pseudomonas aeruginosa [16] = assay: Antibacterial activity against Pseudomonas aeruginosa clinical isolates assessed as resistant rate by macrodilution technique; format: functional
Pseudomonas aeruginosa [17] = assay: Antibacterial activity against wild type Pseudomonas aeruginosa isolate by macrodilution technique; format: functional; how it was run: as §1
Pseudomonas aeruginosa [18] = assay: Antibacterial activity against aminoglycoside-resistant Pseudomonas aeruginosa isolate expressing MexXY-OprM pump, AAC(6')-1, AAC(3')-1 by macrodilution technique; format: functional
How it was run: as §1, with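 “Bloodstream P. aeruginosa isolates from patients in six French teaching hospitals (1999–2004). MICs” for “MICs”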

Pseudomonas aeruginosa [19] = assay: Antibacterial activity against Pseudomonas aeruginosa clinical isolate by macrodilution technique; format: functional
Pseudomonas aeruginosa [20] = assay: Antibacterial activity against aminoglycoside-resistant Pseudomonas aeruginosa isolate expressing MexXY-OprM pump by macrodilution technique; format: functional
How it was run: as §1, with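 “Bloodstream P. aeruginosa isolates from patients in six French teaching hospitals (1999–2004). MICs” for “MICs”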

Pseudomonas aeruginosa [21] = assay: Antibacterial activity against Pseudomonas aeruginosa clinical isolates assessed as susceptible rate by macrodilution technique; format: functional
Pseudomonas aeruginosa [22] = assay: Antibacterial activity against beta-lactams resistant Pseudomonas aeruginosa isolate expressing MexXY-OprM pump, TEM-2 by macrodilution technique; format: functional; how it was run: as §1
Pseudomonas aeruginosa [23] = assay: Antibacterial activity against beta-lactams resistant Pseudomonas aeruginosa isolate expressing AmpC, MexXY-OprM pump, TEM-2 by macrodilution technique; format: functional; how it was run: as §1
Pseudomonas aeruginosa [24] = assay: Antibacterial activity against beta-lactams resistant Pseudomonas aeruginosa isolate expressing PSE-1 by macrodilution technique; format: functional; how it was run: as §1
Pseudomonas aeruginosa [25] = assay: Antibacterial activity against beta-lactams resistant Pseudomonas aeruginosa isolate expressing MexXY-OprM pump by macrodilution technique; format: functional; how it was run: as §1
Pseudomonas aeruginosa [26] = assay: Antibacterial activity against beta-lactams resistant Pseudomonas aeruginosa isolate expressing AmpC, PSE-1, MexXY-OprM pump by macrodilution technique; format: functional; how it was run: as §1
Pseudomonas aeruginosa [27] = assay: Antibacterial activity against beta-lactams resistant OprD-deficient Pseudomonas aeruginosa isolate by macrodilution technique; format: functional; how it was run: as §1
Pseudomonas aeruginosa [28] = assay: Antibacterial activity against beta-lactams resistant Pseudomonas aeruginosa isolate expressing PSE-1, MexXY-OprM pump by macrodilution technique; format: functional; how it was run: as §1
Pseudomonas aeruginosa [29] = assay: Antibacterial activity against beta-lactams resistant Pseudomonas aeruginosa isolate expressing AmpC, MexXY-OprM pump by macrodilution technique; format: functional; how it was run: as §1
Pseudomonas aeruginosa [30] = assay: Antibacterial activity against fluoroquinolone-resistant Pseudomonas aeruginosa isolate with GyrA mutant by macrodilution technique

SMILES	MIC (Pseudomonas aeruginosa [1]) [µg/mL]	MIC (Pseudomonas aeruginosa [2]) [µg/mL]	MIC (Pseudomonas aeruginosa [3]) [µg/mL]	MIC (Pseudomonas aeruginosa [4]) [µg/mL]	MIC (Pseudomonas aeruginosa [5]) [µg/mL]	MIC (Pseudomonas aeruginosa [6]) [µg/mL]	MIC (Pseudomonas aeruginosa [15]) [µg/mL]	Activity (Pseudomonas aeruginosa [16]) [%]	MIC50 (Pseudomonas aeruginosa [19]) [µg/mL]	MIC90 (Pseudomonas aeruginosa [19]) [µg/mL]	Activity (Pseudomonas aeruginosa [21]) [%]	MIC (Pseudomonas aeruginosa [22]) [µg/mL]	also measured
CO/N=C(\C(=O)N[C@@H]1C(=O)N2C(C(=O)[O-])=C(C[N+]3(C)CCCC3)CS[C@H]12)c1csc(N)n1	8 (≈ 16.6 µM)	8 (≈ 16.6 µM)	8 (≈ 16.6 µM)	2 (≈ 4.16 µM)	8 (≈ 16.6 µM)	8 (≈ 16.6 µM)	–	–	–	–	–	–	–
NCC[C@H](O)C(=O)N[C@@H]1C[C@H](N)[C@@H](O[C@H]2O[C@H](CN)[C@@H](O)[C@H](O)[C@H]2O)[C@H](O)[C@H]1O[C@H]1O[C@H](CO)[C@@H](O)[C@H](N)[C@H]1O [AMIKACIN]	–	–	–	–	–	–	4 (≈ 6.83 µM)	1.7	4 (≈ 6.83 µM)	16 (≈ 27.3 µM)	93.3	–	MIC (Pseudomonas aeruginosa [7]): 8 µg/mL (≈ 13.7 µM); MIC (Pseudomonas aeruginosa [8]): 16 µg/mL (≈ 27.3 µM); MIC (Pseudomonas aeruginosa [9]): 8 µg/mL (≈ 13.7 µM); MIC (Pseudomonas aeruginosa [10]): 4 µg/mL (≈ 6.83 µM); MIC (Pseudomonas aeruginosa [11]): 16 µg/mL (≈ 27.3 µM); MIC (Pseudomonas aeruginosa [12]): 8 µg/mL (≈ 13.7 µM); MIC (Pseudomonas aeruginosa [13]): 32 µg/mL (≈ 54.6 µM); MIC (Pseudomonas aeruginosa [14]): 16 µg/mL (≈ 27.3 µM); MIC (Pseudomonas aeruginosa [17]): 4 µg/mL (≈ 6.83 µM); MIC (Pseudomonas aeruginosa [18]): 128 µg/mL (≈ 219 µM); MIC (Pseudomonas aeruginosa [20]): 8 µg/mL (≈ 13.7 µM)
C[C@H]1[C@H](NC(=O)/C(=N\OC(C)(C)C(=O)O)c2csc(N)n2)C(=O)N1S(=O)(=O)O [AZTREONAM]	–	–	8 (≈ 18.4 µM)	–	–	–	–	–	–	–	–	8 (≈ 18.4 µM)	–
CC(C)(O/N=C(\C(=O)N[C@@H]1C(=O)N2C(C(=O)[O-])=C(C[n+]3ccccc3)CS[C@H]12)c1csc(N)n1)C(=O)O [CEFTAZIDIME]	2 (≈ 3.66 µM)	16 (≈ 29.3 µM)	4 (≈ 7.32 µM)	2 (≈ 3.66 µM)	16 (≈ 29.3 µM)	4 (≈ 7.32 µM)	1 (≈ 1.83 µM)	3.3	2 (≈ 3.66 µM)	8 (≈ 14.6 µM)	90	8 (≈ 14.6 µM)	MIC (Pseudomonas aeruginosa [23]): 32 µg/mL (≈ 58.5 µM); MIC (Pseudomonas aeruginosa [24]): 2 µg/mL (≈ 3.66 µM); MIC (Pseudomonas aeruginosa [25]): 2 µg/mL (≈ 3.66 µM); MIC (Pseudomonas aeruginosa [26]): 8 µg/mL (≈ 14.6 µM); MIC (Pseudomonas aeruginosa [27]): 2 µg/mL (≈ 3.66 µM); MIC (Pseudomonas aeruginosa [28]): 2 µg/mL (≈ 3.66 µM); MIC (Pseudomonas aeruginosa [29]): 8 µg/mL (≈ 14.6 µM)
O=C(O)c1cn(C2CC2)c2cc(N3CCNCC3)c(F)cc2c1=O [CIPROFLOXACIN]	–	–	–	–	–	–	–	–	–	–	–	–	MIC (Pseudomonas aeruginosa [30]): 16 µg/mL (≈ 48.3 µM)
